In PubChem BioAssay AID743247 (Broad Institute, 2014) one finds inhibition data, which are given here for 72 molecules.

“And” between values parts separate entries of the source, which are not always exact repeats. Equal entries are not always repeated. The whole screen tested about 350,000 compounds, of which about 300 (0.086%) were called active. The sample holds actives, similar compounds and a random draw of the others, so the mix is not that of the screen. Values without a mark were called inactive.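 Rule for the calls: active = mean inhibition across replicates of 30% or more, regardless of how many single replicates reach that level; inconclusive = mean under 30% yet at least half of replicates reach 30%; inactive = the rest.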

The test is described as follows: blockers of fibronectin fibrillogenesis by fibroblasts – AH1F cells, Alexa488-fibronectin fluorescence, plate reader, primary screen (AID 743247).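 Note: positive control wells lacked labelled fibronectin entirely.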 The following applies: Alexa488-fibronectin deposition fluorescence, overnight, at 12.6 µM, hits give high values. Summed up: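 Schedule: 1 h cell adhesion before compound, then overnight fibronectin incubation; test system: AH1F fibroblast monolayer depositing Alexa488-labelled fibronectin into matrix; quantity: 10000 AH1F cells per well; probe or stimulus: fluorescent fibronectin at 24 nM final; signal: fluorescence, ex 485 nm, em 525 nm; evaluation: percent inhibition as loss of matrix-bound fibronectin fluorescence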
Usually inhibition stands for the drop in the measured response relative to a control, in per cent. For the molecule `Cc1noc(C)c1S(=O)(=O)N(C)C[C@H]1Oc2ccc(N(C)C)cc2C(=O)N([C@H](C)CO)C[C@@H]1C`, the inhibition was -9.54%.

Turning to `C[C@@H]1CC=CC[C@@H](c2ccccc2)NC(=O)[C@H](C)N(C)C(=O)c2ccccc2O1` (mixture of isomers), the inhibition was -2.82%.

Turning to `C[C@H]1CN([C@@H](C)CO)C(=O)c2c(c3ccccc3n2C)-c2ccccc2CO[C@@H]1CN(C)CC1CCCCC1`, the inhibition was -4.72%.

Take `COc1ccccc1S(=O)(=O)N1C[C@@H](O)COC[C@H]2O[C@H](CC(=O)O)CC[C@@H]21`: the inhibition is -7.66%.

`CO[C@H]1CN(C)C(=O)c2ccc(NC(=O)Nc3ccccc3)cc2OC[C@@H](C)N(C(=O)CC2CC2)C[C@@H]1C`: the inhibition was -8.75%.

For `C[C@@H]1CN([C@H](C)CO)C(=O)c2ccccc2-c2ccccc2CO[C@H]1CN(C)S(=O)(=O)c1ccsc1`, the inhibition was 1.86%.

As to `CCCNC(=O)Nc1ccc2c(c1)C(=O)N(C)[C@H]1CC[C@H](CC(=O)NC3CCC3)O[C@H]1CO2`, the inhibition is -3.4%.

For the molecule `C[C@@H]1CC=CC[C@@H](c2ccccc2)NC(=O)[C@@H](Cc2ccccc2)N(C)C(=O)c2ccccc2O1` (mixture of isomers), the inhibition is 15.9%.

Consider `CC(C)NC(=O)Nc1cccc2c1O[C@@H](CN(C)C(=O)NC(C)C)[C@@H](C)CN(C)C2=O`, for which the inhibition was 3.55%.

On to `C[C@H](CO)N1C[C@H](C)[C@@H](CN(C)Cc2ccncc2)Oc2cc(Br)ccc2S1(=O)=O`, for which the inhibition was -7.26%.

`O=C(C1CCCCC1)N1CC2(C1)[C@H](c1ccccc1)[C@H](CO)N2CC1CCCC1`: the inhibition was -10.3%.

For `CC(=O)N(C)C[C@H]1Oc2ncc(C#Cc3ccc(F)cc3)cc2C(=O)N([C@H](C)CO)C[C@@H]1C`, the inhibition is 11.6%.

`COc1ccc(-c2ccccc2[C@H]2[C@@H](CO)N(C(=O)c3cccnc3)[C@H]2C#N)cc1`: the inhibition was 0.791%.

Turning to `O=C(NC[C@@H]1[C@@H](c2ccccc2)[C@@H](CO)N1Cc1ccccn1)C1CCC1`, the inhibition was -14.4%.

`O=C(OCc1ccc(-c2ccccc2)cc1)c1cccc(O)c1`: the inhibition was 7.52%.

As for `O=C1CCC(=O)N[C@H](c2ccccc2)C/C=C\CCN1`, the inhibition was -1.16%.

As to `O=C(NC(=O)c1ccccc1)Nc1ccccc1O`, the inhibition is -0.509%.

Consider `CCC(=O)Nc1ccc2c(c1)C(=O)N(C)C[C@@H](OC)[C@@H](C)CN(C(=O)CN(C)C)[C@@H](C)CO2`, for which the inhibition was 2.05%.

Consider `CC(C)NC(=O)N(C)C[C@@H]1OCCCC[C@H](C)Oc2ccc(NC(=O)Nc3ccccc3)cc2C(=O)N([C@H](C)CO)C[C@@H]1C`, for which the inhibition was 1.11%.

Regarding `C/C=C/c1ccc(C2[C@H]3CNC[C@@H]2N3CC2CCOCC2)cc1` (some centres not stated), the inhibition is 3.6%.

`C[C@H](CO)N1C[C@H](C)[C@@H](CN(C)S(C)(=O)=O)Oc2cc(C#CC3CC3)ccc2S1(=O)=O`: the inhibition is 5.58%.

On to `Cc1cccc(-n2ncc(Cl)c(Cl)c2=O)c1`, for which the inhibition is 51.7% (active).

In the case of `Cc1ccc(-n2ncc3c(=O)[nH]cnc32)c(C)c1`, the inhibition is -2.15%.

Consider `CC(=O)Nc1ccc2c(c1)CC(=O)N(C)C[C@H](C)[C@H](CN(C)S(C)(=O)=O)O2`, for which the inhibition is -0.444%.

For the molecule `COCC(=O)Nc1ccc2c(c1)OC[C@@H](C)N(Cc1ccccc1C(=O)O)C[C@@H](C)[C@H](OC)CN(C)C2=O`, the inhibition is -5.62%.

With `CCCNC(=O)N1[C@@H]2CNC[C@H]1C2c1ccc(-c2cccc(C)c2)cc1` (some centres not stated), the inhibition is -3.69% and -7.75%.

Consider `O=C(C1CCC1)N1CC2(C1)[C@H](c1ccccc1)[C@H](CO)N2Cc1nccs1`, for which the inhibition is 4.67%.

Turning to `CN(C)C(=O)c1ccc(-c2ccc([C@H]3[C@H](CO)N4C(=O)CN(C(=O)C5CCCC5)C[C@@H]34)cc2)cc1`, the inhibition was 0.201%.

For the molecule `CN1C(=O)c2cc(NC(=O)c3cccs3)ccc2OC[C@H]2O[C@@H](CC(=O)NCC3CC3)CC[C@@H]21`, the inhibition is -3.33%.

Consider `CCCNC(=O)C[C@H]1CC[C@@H]2[C@H](COc3ccc(NC(=O)c4ccc(OC)cc4)cc3C(=O)N2C)O1`, for which the inhibition was 10.3%.

As for `CC(C)NC(=O)Nc1cccc2c1O[C@H](CN(C)Cc1ccc3c(c1)OCO3)[C@H](C)CN([C@H](C)CO)C2=O`, the inhibition was 7.48%.

Turning to `NC(=O)C1(Nc2ccccc2Cl)CCCC1`, the inhibition is -0.504%.

Consider `COc1cccc(-c2cnc3c(c2)C(=O)N([C@@H](C)CO)C[C@@H](C)[C@@H](CN(C)Cc2ccc(C(=O)O)cc2)O3)c1`, for which the inhibition is -19.8%.

For `C[C@@H]1CN([C@H](C)CO)S(=O)(=O)c2ccc(C#CC3CC3)cc2O[C@H]1CN(C)C(=O)C1CCCCC1`, the inhibition is -1.06%.

For `O=C(c1cnccn1)N1CC(=O)N2[C@H](C1)[C@@H](c1ccc(C#CC3CCCC3)cc1)[C@@H]2CO`, the inhibition was 0.368%.

As for `CNC[C@@H]1Oc2ccc(NC(C)=O)cc2CC(=O)N(C)C[C@@H]1C`, the inhibition is -0.299%.

Turning to `COc1ccc2c3c([nH]c2c1)[C@@H](CO)N(Cc1ccccc1)CC31CCN(Cc2cncnc2)CC1`, the inhibition was -11.5%.

In the case of `CO[C@H]1CN(C)C(=O)c2cc(NC(=O)NC(C)C)ccc2OC[C@@H](C)NC[C@@H]1C`, the inhibition is -16.2%.

`CCCc1cn(CC[C@H]2CC[C@@H](NC(=O)C3CCOCC3)[C@@H](CO)O2)nn1`: the inhibition was 0.091%.

Take `CCCN1[C@H](CO)[C@H](c2ccc(C#CC3CCCCC3)cc2)[C@@H]1CNC(=O)C1CC1`: the inhibition was -11.7%.

For `C/C=C/c1ccc2c(c1)O[C@H](CN(C)C(=O)Nc1ccc(OC)cc1)[C@@H](C)CN([C@H](C)CO)S2(=O)=O`, the inhibition was 9.72%.

Consider `CC(C)NC(=O)Nc1ccc2c(c1)CC(=O)N(C)C[C@@H](C)[C@@H](CN(C)C(=O)OC(C)(C)C)O2`, for which the inhibition is -1.15%.

For the molecule `CCCC(=O)Nc1ccc2c(c1)OC[C@H](C)N(C(=O)CC)C[C@H](C)[C@@H](OC)CN(C)C2=O`, the inhibition is -4.46%.

With `O=C(Nc1ccc(C(F)(F)F)cc1)N1[C@@H]2CNC[C@H]1C2c1ccc(-c2ccncc2)cc1` (some centres not stated), the inhibition is -4.68% and -6.18%.

Take `CNC[C@@H]1Oc2ccc(N(C)C)cc2CC(=O)N(C)C[C@@H]1C`: the inhibition was 2.18%.

Take `C[C@@H]1CCCCO[C@H](CN(C)C(=O)CCCN(C)C)[C@@H](C)CN([C@@H](C)CO)C(=O)c2cc(NC(=O)c3ccncc3)ccc2O1`: the inhibition was -3.34%.

In the case of `O=C(c1cccnc1)N1C[C@H]2[C@@H](c3ccccc31)[C@H](CO)N2C(=O)C1CC1`, the inhibition was 7.1%.

Take `O=C(Nc1cc(S(=O)(=O)N2CCCCC2)ccc1Cl)C1COc2ccccc2O1` (configuration not stated): the inhibition was 1.13%.

In the case of `C[C@H](CO)N1C[C@H](C)[C@@H](CN(C)Cc2ccc(Cl)c(Cl)c2)Oc2ccc(NC(=O)Cn3cnnn3)cc2CC1=O`, the inhibition was -6.99%.

For the molecule `COCC(=O)Nc1ccc2c(c1)OC[C@H](C)N(C)C[C@H](C)[C@@H](OC)CN(C)C2=O`, the inhibition is -14.1%.

With `CCOC(=O)c1cnc(SCc2nc(N)nc(Nc3ccc(OC)cc3)n2)nc1N`, the inhibition is 14.2% (active).

As to `COc1ccc(S(=O)(=O)N(C)C[C@@H]2Oc3ccc(NC(=O)Nc4cccc5ccccc45)cc3C(=O)N([C@H](C)CO)C[C@H]2C)cc1`, the inhibition was 9.82%.

Turning to `CN(C)C(=O)C[C@H]1C[C@H]2c3cc(NC(=O)Nc4ccccc4F)ccc3O[C@H]2[C@@H](CO)O1`, the inhibition was -8.8%.

On to `CN(C)CC(=O)N[C@@H]1CC[C@H](CCn2cc(C3CCCC3)nn2)O[C@H]1CO`, for which the inhibition was 5.53%.

For `COCC(=O)N(C)C[C@H]1[C@@H](c2ccccc2)[C@H](CO)N1C(=O)Cc1ccncc1`, the inhibition is -3.58%.

For the molecule `O=C(Nc1cc(F)ccc1F)N[C@H]1CC[C@H](CCn2cc(C3CCCC3)nn2)O[C@@H]1CO`, the inhibition is -1.92%.

For `C[C@@H]1CCCCO[C@H](CN(C)C(=O)c2ccccc2)[C@@H](C)CN([C@H](C)CO)C(=O)c2cc(NC(=O)c3ccccc3)ccc2O1`, the inhibition is 7%.

`O=C(C1CCCCC1)N1CC(=O)N2[C@H](CO)[C@H](c3ccc(-c4ccccc4F)cc3)[C@H]2C1`: the inhibition is -7.64%.

Consider `CC[C@H]1CC=CC[C@@H](C)Oc2ccccc2C(=O)N(C)[C@H](Cc2ccccc2)C(=O)N1` (mixture of isomers), for which the inhibition was 0.881%.

As to `O=C(O)C[C@H]1C=C[C@@H](NC(=O)Nc2cc(F)ccc2F)[C@@H](CO)O1`, the inhibition is -9.56%.

For the molecule `COc1cccc(C(=O)Nc2ccc3c(c2)C(=O)N(C)[C@H]2CC[C@@H](CC(=O)N[C@H](C)c4ccccc4)O[C@H]2CO3)c1`, the inhibition is 1.83%.

Regarding `O=C1CCCCn2nncc2COC[C@@H](Cc2ccccc2)N1`, the inhibition was 5.42%.

As for `C[C@H]1CN([C@@H](C)CO)C(=O)c2c(c3ccccc3n2C)-c2ccccc2CO[C@@H]1CN(C)C(=O)Nc1ccnc(N2CCOCC2)c1`, the inhibition is 4.14%.

Consider `CN(C)c1ccc2c(c1)[C@H]1C[C@H](CC(=O)NCc3ccc(Cl)cc3)O[C@H](CO)[C@H]1O2`, for which the inhibition was 1.04%.

Regarding `O=C1N[C@H](c2ccccc2)COCc2cn(nn2)CC[C@@H]1Cc1ccc(Cl)cc1`, the inhibition is -8.81%.

For `CC(C)NC(=O)N[C@H]1CC[C@H](CC(=O)NCCCN(C)C)O[C@H]1CO`, the inhibition was -22.3%.

As to `C[C@@H](C(=O)N(C)C[C@H]1OCc2ccccc2-c2c(n(C)c3ccccc23)C(=O)N([C@@H](C)CO)C[C@@H]1C)c1ccccc1`, the inhibition is -2.51%.

For the molecule `O=C(C1CCC1)N1CC[C@H]2[C@H](CO)Nc3ccc(-c4cccc(F)c4)cc3[C@H]21`, the inhibition is -4.67%.

For the molecule `O=C(Nc1nc(-c2ccncc2)cs1)C1COc2ccccc2O1` (configuration not stated), the inhibition was 30.8% (active).

Regarding `C[C@H]1CCCCO[C@H](CN(C)C(=O)Nc2ccc(F)cc2)[C@@H](C)CN([C@@H](C)CO)C(=O)c2cc(NC(=O)CCC(F)(F)F)ccc2O1`, the inhibition is 7.35%.

For the molecule `COc1ccc2c3c(n(C)c2c1)[C@H](CO)N(Cc1ccc(F)cc1)CC31CCN(C)CC1`, the inhibition was 8.27%.

Consider `CC(=O)N(C)C[C@@H]1Oc2ccc(N)cc2CC(=O)N(C)C[C@H]1C`, for which the inhibition was -1.05%.
